Measurements taken from ChEMBL document CHEMBL1132319, “2,3-Dihydro-2-oxo-1H-benzimidazole-1-carboxamides with selective affinity for the 5-HT(4) receptor: synthesis and structure-affinity and structure-activity relationships of a new series of partial agonist and antagonist derivatives” (J Med Chem, 1999).

What was measured:
[1] = molecular target: T1, 5-hydroxytryptamine receptor 4 (Cavia porcellus, UniProt O70528); assay: Displacement of [3H]GR-113808 from 5-hydroxytryptamine 4 receptor in guinea pig striatum
T1 sequence (O70528 whole entry): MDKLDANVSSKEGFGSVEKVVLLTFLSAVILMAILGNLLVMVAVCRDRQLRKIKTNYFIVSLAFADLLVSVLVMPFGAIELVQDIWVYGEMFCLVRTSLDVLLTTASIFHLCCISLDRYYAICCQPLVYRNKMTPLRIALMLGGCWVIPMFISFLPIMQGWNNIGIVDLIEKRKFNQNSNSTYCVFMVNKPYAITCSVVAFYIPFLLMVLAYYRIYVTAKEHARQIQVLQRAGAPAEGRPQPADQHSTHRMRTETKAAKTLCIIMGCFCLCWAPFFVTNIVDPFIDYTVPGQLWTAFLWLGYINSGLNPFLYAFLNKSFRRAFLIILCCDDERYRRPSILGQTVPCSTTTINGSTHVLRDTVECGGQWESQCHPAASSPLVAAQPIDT
Method in brief: (§1)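 Male Dunkin–Hartley guinea pig striatal membranes in 50 mM Hepes pH 7.4 (1:80 wt/vol, 800–900 μg protein) with 0.1 nM [3H]GR 113808. Nonspecific binding with 10 μM 5-HT. Incubated 30 min at 25 °C, then filtered on PEI-treated filters and counted by scintillation. 10–12 displacer concentrations; two experiments in triplicate; IC50 and Ki.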

[2] = molecular target: T2, Serotonin 3 (5-HT3) receptor (Rattus norvegicus, UniProt P35563+Q9JJ16); assay: Inhibitory concentration against 5-hydroxytryptamine 3 receptor in rat entorhinal cortex using [3H]-LY 278584 as radioligand
T2 sequence (P35563 whole entry): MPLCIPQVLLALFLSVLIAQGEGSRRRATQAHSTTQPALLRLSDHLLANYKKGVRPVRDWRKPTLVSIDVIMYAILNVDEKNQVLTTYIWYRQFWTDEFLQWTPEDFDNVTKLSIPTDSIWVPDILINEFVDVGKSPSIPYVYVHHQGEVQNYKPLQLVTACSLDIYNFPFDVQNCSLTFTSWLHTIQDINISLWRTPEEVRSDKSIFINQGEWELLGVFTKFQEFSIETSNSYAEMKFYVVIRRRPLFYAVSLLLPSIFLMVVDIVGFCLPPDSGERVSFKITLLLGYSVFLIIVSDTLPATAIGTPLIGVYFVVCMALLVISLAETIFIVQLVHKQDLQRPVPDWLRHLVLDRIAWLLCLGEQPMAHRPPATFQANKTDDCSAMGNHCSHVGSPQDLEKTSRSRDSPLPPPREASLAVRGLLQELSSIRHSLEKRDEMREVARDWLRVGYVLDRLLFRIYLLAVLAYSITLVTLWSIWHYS
T2 sequence (Q9JJ16 whole entry): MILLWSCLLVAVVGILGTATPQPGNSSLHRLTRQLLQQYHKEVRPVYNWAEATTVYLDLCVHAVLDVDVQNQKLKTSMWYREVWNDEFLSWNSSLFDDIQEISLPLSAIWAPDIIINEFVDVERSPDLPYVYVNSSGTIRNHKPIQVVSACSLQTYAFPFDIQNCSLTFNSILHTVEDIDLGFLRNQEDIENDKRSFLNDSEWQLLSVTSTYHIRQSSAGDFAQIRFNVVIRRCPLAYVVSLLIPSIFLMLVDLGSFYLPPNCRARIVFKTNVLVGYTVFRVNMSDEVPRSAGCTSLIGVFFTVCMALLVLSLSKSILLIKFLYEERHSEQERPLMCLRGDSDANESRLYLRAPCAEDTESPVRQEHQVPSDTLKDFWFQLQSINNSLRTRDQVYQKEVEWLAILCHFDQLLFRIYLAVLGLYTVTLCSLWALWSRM
Method in brief: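 Male Wistar rat entorhinal cortex membranes in 50 mM Tris-HCl with 5 mM CaCl2, 0.1% ascorbate and 10 μM pargyline (1:40 wt/vol, 500–600 μg protein), with 2 nM [3H]LY 278584. Nonspecific binding with 10 μM 5-HT.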

[3] = test system: 5-HT4 receptor (Rattus norvegicus); assay: Agonistic activity against 5-hydroxytryptamine 4 receptor
[4] = test system: 5-HT4 receptor (Rattus norvegicus); assay: Antagonistic activity against 5-hydroxytryptamine 4 receptor
[5] = molecular target: T1, 5-hydroxytryptamine receptor 4; assay: Binding affinity against 5-hydroxytryptamine 4 receptor in guinea pig striatum using [3H]GR-113808 as radioligand; method in brief: as §1

SMILES	IC50 [1]	IC50 [2]	Intrinsic activity [3]	pKb [4]	Ki [5]	Ki [2]
CCCCn1c(=O)n(C(=O)NCCN2CCN(C)CC2)c2ccccc21	> 1 µM	> 1 µM	< 0.3	< 6	–	–
CC(C)n1c(=O)n(C(=O)NCCCN2CCN(C)CC2)c2ccccc21	> 1 µM	> 1 µM	< 0.3	< 6	–	–
CCn1c(=O)n(C(=O)NCCN2CCN(C(C)C)CC2)c2ccccc21	–	> 1 µM	–	–	0.0252 µM	–
CC(C)n1c(=O)n(C(=O)NCCN2CCN(C)CC2)c2ccccc21	–	> 1 µM	0.94	< 6	0.0911 µM	–
CC(C)n1c(=O)n(C(=O)NN2CCN(C)CC2)c2ccccc21	> 1 µM	–	< 0.3	< 6	–	0.201 µM
CN1CCN(CCNC(=O)n2c(=O)n(C3CC3)c3ccccc32)CC1	–	> 1 µM	–	–	0.0102 µM	–
Cn1cc(C(=O)OCC2CCN(CCNS(C)(=O)=O)CC2)c2ccccc21	–	> 1 µM	–	–	0.00011 µM	–
CN1CCN(CCNC(=O)n2c(=O)n(Cc3ccccc3)c3ccccc32)CC1	> 1 µM	> 1 µM	< 0.3	< 6	–	–
CN1CCN(CCNC(=O)n2c(=O)n(C)c3ccccc32)CC1	–	> 1 µM	0.42	< 6	0.306 µM	–
CCCn1c(=O)n(C(=O)NCCN2CCN(C)CC2)c2ccccc21	–	> 1 µM	0.48	< 6	0.253 µM	–
CC(C)n1c(=O)n(C(=O)NCCN2CCN(C)CC2)c2cc(Cl)ccc21	> 1 µM	> 1 µM	0.7	< 6	–	–
CCn1c(=O)n(C(=O)NCCN2CCN(C)CC2)c2ccccc21	–	> 1 µM	< 0.3	6.79	0.0754 µM	–
CCCCN1CCN(CCNC(=O)n2c(=O)n(C3CC3)c3ccccc32)CC1	–	> 1 µM	0.46	7.51	0.0133 µM	–
Cc1cccc2c1n(C(C)C)c(=O)n2C(=O)NCCN1CCN(C)CC1	–	–	–	–	0.216 µM	–
CN1CCN(CCNC(=O)n2c(=O)n(CCc3ccccc3)c3ccccc32)CC1	> 1 µM	> 1 µM	–	–	–	–
CCCN1CCN(CCNC(=O)n2c(=O)n(C(C)C)c3ccccc32)CC1	–	> 1 µM	0.68	6.89	0.0873 µM	–
CCN1CCN(CCNC(=O)n2c(=O)n(CC)c3ccccc32)CC1	–	> 1 µM	–	–	0.0179 µM	–
CC(C)n1c(=O)n(C(=O)NCN2CCN(C)CC2)c2ccccc21	> 1 µM	–	–	–	–	0.309 µM
CCCN1CCN(CCNC(=O)n2c(=O)n(CC)c3ccccc32)CC1	–	> 1 µM	–	–	0.0169 µM	–
CC(C)n1c(=O)n(C(=O)NCCN2CCN(Cc3ccc4c(c3)OCO4)CC2)c2ccccc21	> 1 µM	> 1 µM	0.3	< 6	–	–

SMILES	IC50 [1]	IC50 [2]	Intrinsic activity [3]	pKb [4]	Ki [5]	Ki [2]
CCCCN1CCN(CCNC(=O)n2c(=O)n(CC)c3ccccc32)CC1	–	> 1 µM	< 0.3	7.73	0.0341 µM	–
CC(C)n1c(=O)n(C(=O)NCCN2CCN(C)CC2)c2cc(F)ccc21	–	> 1 µM	0.67	6.88	0.108 µM	–
CC(C)n1c(=O)n(C(=O)NCCN2CCN(C)CC2)c2cc(F)c(N)cc21	> 1 µM	> 1 µM	< 0.3	< 6	–	–
CN1CCN(CNC(=O)n2c(=O)n(C3CC3)c3ccccc32)CC1	–	> 1 µM	0.53	6.19	0.0494 µM	–
C=CC[N+]1(C)CCN(CCNC(=O)n2c(=O)n(C(C)C)c3ccccc32)CC1	–	> 1 µM	< 0.3	6.28	0.0563 µM	–
CN1CCN(CCNC(=O)n2c(=O)[nH]c3ccccc32)CC1	1 µM	> 1 µM	0.35	< 6	–	–
CN1CCN(CCCNC(=O)n2c(=O)n(C3CC3)c3ccccc32)CC1	–	> 1 µM	0.46	6.4	0.0397 µM	–
CC(C)n1c(=O)n(C(=O)NCCN2CCN(Cc3ccc(F)cc3)CC2)c2ccccc21	–	> 1 µM	–	–	0.262 µM	–
COc1ccc2c(c1)n(C(=O)NCCN1CCN(C)CC1)c(=O)n2C(C)C	> 1 µM	> 1 µM	< 0.3	< 6	–	–
CC(C)n1c(=O)n(C(=O)NCCN2CCN(C)CC2)c2cc(F)c([N+](=O)[O-])cc21	> 1 µM	> 1 µM	–	–	–	–
CC(C)N1CCN(CCNC(=O)n2c(=O)n(C(C)C)c3ccccc32)CC1	–	> 1 µM	–	–	0.0898 µM	–
CCCCN1CCN(CCNC(=O)n2c(=O)n(C(C)C)c3ccccc32)CC1	–	> 1 µM	–	–	0.0389 µM	–
CCCC[N+]1(C)CCN(CCNC(=O)n2c(=O)n(C(C)C)c3ccccc32)CC1	–	> 1 µM	0.93	6	0.0663 µM	–
CCCN1CCN(CCNC(=O)n2c(=O)n(C3CC3)c3ccccc32)CC1	–	> 1 µM	0.41	7.46	0.0082 µM	–
CC(C)N1CCN(CCNC(=O)n2c(=O)n(C3CC3)c3ccccc32)CC1	–	> 1 µM	–	–	0.0067 µM	–
CC(C)n1c(=O)n(C(=O)NCCN2CCN(CCCOc3ccc(F)cc3)CC2)c2ccccc21	–	> 1 µM	–	–	0.375 µM	–
CC(C)n1c(=O)n(C(=O)NC2CC3CCC(C2)N3C)c2ccccc21 (centres undefined)	–	–	–	–	0.0639 µM	0.0005 µM
C=CCn1c(=O)n(C(=O)NCCN2CCN(C)CC2)c2ccccc21	> 1 µM	> 1 µM	0.63	< 6	–	–
CC(C)n1c(=O)n(C(=O)NCCN2CC[N+](C)(C)CC2)c2ccccc21	–	> 1 µM	0.75	< 6	0.0685 µM	–
CCN1CCN(CCNC(=O)n2c(=O)n(C(C)C)c3ccccc32)CC1	–	> 1 µM	0.87	6.62	0.104 µM	–
